Laboratory results reported in ChEMBL document CHEMBL1145845, “Acetogenins as selective inhibitors of the human ovarian 1A9 tumor cell line” (2003).
In brackets after ≈: the same amount, converted by molar mass. Activity calls are given as the source filed them.

Tests used:
1A9 = test: Effective dose required for inhibitory activity against 1A9 human tumor cell line.; format: functional; settings: read-out: ED50 (the source's name)
Summary of the method: (§1)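 Human tumor lines were grown in RPMI-1640 with 25 mM HEPES, 0.25% sodium bicarbonate, 10% FBS and 100 µg/mL kanamycin. KB-VIN is a vincristine-resistant KB subline, and PTX10 is a 1A9 subline with mutated β-tubulin. Trypsinized cells (1500–7500/well) got compound from DMSO stock for 3 days continuous. Cells were fixed with cold 50% TCA, stained with 0.4% SRB, and read at 562 nm. ED50 is the 50% growth-reduction concentration; not active means ≤5% inhibition at the top concentration.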

A549 = test: Effective dose required for inhibitory activity against A549 human tumor cell line.; format: functional; settings: read-out: ED50 (the source's name); summary of the method: as §1
CAKI-1 [1] = test: Effective dose required for inhibitory activity against CAK1 human tumor cell line; Not active; format: functional, cell-based; summary of the method: as §1
HOS [2] = test: Effective dose required for inhibitory activity against HOS human tumor cell line; Not active; format: functional, cell-based; summary of the method: as §1
HCT-8 = test: Effective dose required for inhibitory activity against HCT-8 human tumor cell line.; format: functional; settings: read-out: ED50 (the source's name); summary of the method: as §1
KB [3] = test: Effective dose required for inhibitory activity against KB human tumor cell line.; format: functional; settings: read-out: ED50 (the source's name); summary of the method: as §1
KB [4] = test: Effective dose required for inhibitory activity against KB-VIN human tumor cell line.; format: functional; settings: read-out: ED50 (the source's name); summary of the method: as §1
MCF7 = test: Effective dose required for inhibitory activity against MCF-7 human tumor cell line.; format: functional; settings: read-out: ED50 (the source's name); summary of the method: as §1
PC-3 = test: Effective dose required for inhibitory activity against PC-3 human tumor cell line.; format: functional; settings: read-out: ED50 (the source's name); summary of the method: as §1
1A9/ptx-10 [5] = test: Percent inhibition against PTX10 human tumor cell line at >10 ug/mL; format: functional
SK-MEL-2 [6] = test: Effective dose required for inhibitory activity against SK-MEL-2 human tumor cell line; Not active; format: functional, cell-based; summary of the method: as §1
HOS [7] = test: Effective dose required for inhibitory activity against HOS human tumor cell line.; format: functional; settings: read-out: ED50 (the source's name); summary of the method: as §1
SK-MEL-2 [8] = test: Effective dose required for inhibitory activity against SK-MEL-2 human tumor cell line.; format: functional; settings: read-out: ED50 (the source's name); summary of the method: as §1
CAKI-1 [9] = test: Effective dose required for inhibitory activity against CAK1 human tumor cell line; format: functional; settings: read-out: ED50 (the source's name); summary of the method: as §1
1A9/ptx-10 [10] = test: Effective dose required for inhibitory activity against PTX10 human tumor cell line; format: functional; settings: read-out: ED50 (the source's name); summary of the method: as §1

SMILES	EC50 (1A9) [µg/mL]	EC50 (A549) [µg/mL]	NA (CAKI-1 [1])	NA (HOS [2])	EC50 (HCT-8) [µg/mL]	EC50 (KB [3]) [µg/mL]	EC50 (KB [4]) [µg/mL]	EC50 (MCF7) [µg/mL]	EC50 (PC-3) [µg/mL]	Inhibition (1A9/ptx-10 [5]) [%]	NA (SK-MEL-2 [6])	EC50 (HOS [7]) [µg/mL]	EC50 (SK-MEL-2 [8]) [µg/mL]	EC50 (CAKI-1 [9]) [µg/mL]	EC50 (1A9/ptx-10 [10]) [µg/mL]
CCCCCCCCCCCC[C@H](O)[C@@H]1CC[C@@H]([C@@H](O)CCCCC(=O)CCCCCC2CC(CC(C)=O)C(=O)O2)O1 (stereo partly specified) [ISOANNONACINONE]	2.2 (≈ 3.7 µM)	> 20	inactive	inactive	> 20	> 20	> 20	> 20	> 20	19	inactive	–	–	–	–
CCCCCCCCCCCCCCCCCC1OC1C1OC1CCCCCCCCC1=C[C@H](C)OC1=O (stereo partly specified)	8.8 (≈ 16.5 µM)	> 20	inactive	–	> 20	> 20	> 20	> 20	> 20	15	–	> 20	> 20	–	–
CCCCCC(O)C(O)CCCCCC[C@H](O)[C@@H]1CC[C@H](CCCCCCCCCC[C@H](O)CC2=C[C@H](C)OC2=O)O1 (stereo partly specified) [MURICIN B]	0.52 (≈ 0.871 µM)	> 20	inactive	–	> 20	> 20	> 20	15.5 (≈ 26 µM)	> 20	26	–	> 20	> 20	–	–
CCCCCCCC/C=C\CC[C@H](O)[C@@H]1CC[C@@H]([C@H](O)CCCCC(O)CCCCCC(O)CC2=C[C@H](C)OC2=O)O1 (stereo partly specified)	0.93 (≈ 1.56 µM)	17 (≈ 28.6 µM)	–	–	14.4 (≈ 24.2 µM)	13 (≈ 21.9 µM)	17.5 (≈ 29.4 µM)	7.6 (≈ 12.8 µM)	15.3 (≈ 25.7 µM)	40	–	17 (≈ 28.6 µM)	17 (≈ 28.6 µM)	19 (≈ 31.9 µM)	–
CCCCCC[C@@H](O)CCC[C@H](O)[C@@H]1CC[C@@H]([C@H](O)CC[C@@H](O)[C@@H]2CC[C@@H](CCCCCCCCCC3=C[C@@H](C)OC3=O)O2)O1 [Squamostatin-A]	0.0087 (≈ 0.0136 µM)	> 20	–	–	> 20	> 20	> 20	8 (≈ 12.5 µM)	> 20	40	inactive	> 20	–	> 20	–
CCCCCC[C@H](O)CCC[C@H](O)[C@H]1CC[C@H]([C@H]2CC[C@H]([C@H](O)CCCCCCCCCCCCC3=C[C@H](C)OC3=O)O2)O1 [SQUAMOCIN]	0.00032 (≈ 0.000514 µM)	9.3 (≈ 14.9 µM)	–	–	9.8 (≈ 15.7 µM)	8.1 (≈ 13 µM)	12 (≈ 19.3 µM)	6 (≈ 9.63 µM)	11.1 (≈ 17.8 µM)	–	–	8.5 (≈ 13.6 µM)	16.5 (≈ 26.5 µM)	13.5 (≈ 21.7 µM)	7 (≈ 11.2 µM)
CCCCCCCCCCCCCC[C@@H](O)[C@H]1CC[C@H]([C@H](O)CCC(O)CCCCCCCC2=C[C@H](C)OC2=O)O1 (stereo partly specified)	0.81 (≈ 1.39 µM)	20 (≈ 34.4 µM)	–	–	20 (≈ 34.4 µM)	17.3 (≈ 29.8 µM)	> 20	9 (≈ 15.5 µM)	16.8 (≈ 28.9 µM)	43	–	> 20	> 20	> 20	–
CCCCCCCCCCCCC(O)C(O)CCC(O)[C@H]1CC[C@H](CCCCCCC[C@@H](O)CC2=C[C@H](C)OC2=O)O1 (stereo partly specified)	0.07 (≈ 0.117 µM)	> 20	–	–	> 20	> 20	> 20	11.5 (≈ 19.3 µM)	> 20	37	–	> 20	> 20	> 20	–
CCCCCC(O)C(O)CCCCCC[C@@H](O)[C@H]1CC[C@H](CCCCCCCCCC[C@@H](O)CC2=C[C@H](C)OC2=O)O1 (stereo partly specified) [MURICIN A]	0.33 (≈ 0.553 µM)	16.8 (≈ 28.1 µM)	–	–	15 (≈ 25.1 µM)	12.8 (≈ 21.4 µM)	15 (≈ 25.1 µM)	6 (≈ 10.1 µM)	14.1 (≈ 23.6 µM)	–	–	18.4 (≈ 30.8 µM)	18 (≈ 30.2 µM)	> 20	8.2 (≈ 13.7 µM)
CCCCCCCCC[C@H](O)[C@@H]1CC[C@@H]([C@@H]2CC[C@@H](CCCCCCCCCC[C@H](O)CC3=C[C@H](C)OC3=O)O2)O1	1.93 (≈ 3.33 µM)	17.2 (≈ 29.7 µM)	–	–	13.8 (≈ 23.8 µM)	13.5 (≈ 23.3 µM)	> 20	7.6 (≈ 13.1 µM)	14.5 (≈ 25 µM)	30	–	16 (≈ 27.6 µM)	15.3 (≈ 26.4 µM)	17.8 (≈ 30.7 µM)	–
CCCCC(O)C(O)C/C=C\CC[C@H](O)[C@@H]1CC[C@@H](CCCCCCCCCCCC[C@H](O)CC2=C[C@H](C)OC2=O)O1 (stereo partly specified)	0.87 (≈ 1.46 µM)	> 20	–	inactive	> 20	> 20	> 20	14.3 (≈ 24 µM)	> 20	25	–	–	> 20	> 20	–
